Assay results: the array DNA melting data of Ke et al. (doi:10.1101/2024.01.08.574731)

Tests used:
[1] = folding enthalpy; higher = less favourable; fluorescence melt of hairpins on a sequencing array, two-state fit; conditions: sodium 0.088 M
Outline: (§1)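 In 50 mM Na-HEPES pH 8.0 containing 25 mM NaCl, hairpins from the library on a sequenced MiSeq flow cell were imaged for Cy3 fluorescence at 2.5 °C steps up to 60 °C, with Cy3 and quencher oligos annealed. After normalisation to pre-quench Cy3 and to control constructs, two-state fits with bootstrapping gave melting temperature and folding enthalpy. Four replicates were combined by inverse-variance weighting, and fitted temperatures were shifted up by 9.35 °C to match UV melts.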

[2] = melting temperature; fluorescence melt of hairpins on a sequencing array, two-state fit, raised by 9.35 °C to match UV melts; conditions: sodium 0.088 M
Outline: as §1

Sequence | folding enthalpy [1] | Tm [2]
GCCCTGCGAAAGCTTGGC (((..((....))..))) | -23 kcal/mol | 50.6 °C
GACGCCGGAAACGACGTC ((((.((....)).)))) | -44.8 kcal/mol | 57.5 °C
GGCTCGACGAAAGTCGCC (((..(((....)))))) | -8 kcal/mol | 35.1 °C
GAGGTTGAAAAACCTC ((((((....)))))) | -32.6 kcal/mol | 58.2 °C
GCTACAGCGAAAGCTAGC (((..(((....)))))) | -16.3 kcal/mol | 44.5 °C
GATCTCACTGGAGATC ((((((....)))))) | -40 kcal/mol | 51.3 °C
GCTGTGCGAAAGCACCGC ((.((((....)))).)) | -17.9 kcal/mol | 58.7 °C
GATCTGGGAAACCAGACC (.(((((....))))).) | -16.1 kcal/mol | 38.5 °C
GACGCCGAAAGGCCGGTC ((((((....)))..))) | -15 kcal/mol | 42.6 °C
CAAACGAAAGTTTG (((((....))))) | -23 kcal/mol | 53 °C
GGTGCCGAAAGGCATACC ((((((....)))..))) | -11.6 kcal/mol | 48.2 °C
GTCGTCGAAAGACAGGAC ((((((....)))..))) | -18.3 kcal/mol | 41 °C
GCCCGCGGAAACGCGAGC ((.((((....)))).)) | -17.3 kcal/mol | 62.2 °C
GATCTGTTGCCAGATC ((((((....)))))) | -36.9 kcal/mol | 50.5 °C
GATCTAAGCTAGATC ((((((...)))))) | -21.5 kcal/mol | 39.5 °C
GTCCCGGGAAACCAGGAC ((((.((....)).)))) | -22.7 kcal/mol | 46 °C
GATCTGGTTCCAGATC ((((((....)))))) | -47.1 kcal/mol | 53.5 °C
GATCCGTGGGCGGATC ((((((....)))))) | -30.1 kcal/mol | 66.1 °C
GCTTAACGAAAGTTTAGC (((.(((....))).))) | -30.5 kcal/mol | 46.4 °C
GTCTGGCGAAAGCCGGAC (((.(((....))).))) | -25.6 kcal/mol | 69 °C
GATCAACACATTGATC ((((((....)))))) | -36.9 kcal/mol | 44.9 °C
GAGTACCGAAAGGTCTC (((.(((....)))))) | -21.6 kcal/mol | 48.7 °C
GGCTCTGGAAACAGGGCC (((.(((....))).))) | -27.7 kcal/mol | 58.1 °C

Sequence | folding enthalpy [1] | Tm [2]
GACGGAGGAAACTCCGCC (.(((((....))))).) | -14.9 kcal/mol | 48.2 °C
GCCCGCCGAAAGGCTGGC (((.(((....))).))) | -36.2 kcal/mol | 65.1 °C
GGGGTCGAAAGACGACCC ((((((....)))..))) | -19.6 kcal/mol | 61.8 °C
GCTGAGCGAAAGCAAAGC (((..((....))..))) | -28.5 kcal/mol | 60.2 °C
GTGCACCGAAAGGTTCAC (((.(((....))).))) | -42 kcal/mol | 50.5 °C
GTTGTGGGAAACCGCAAC ((((.((....)).)))) | -43 kcal/mol | 53.8 °C
GCTCAGCGAAAGCCAAGC (((..((....))..))) | -16.4 kcal/mol | 41 °C
CGGAGCCGGAAACGGCCG (((..(((....)))))) | -11.2 kcal/mol | 46.6 °C
GAAGCCCCGAAAGGGTTC (((..(((....)))))) | -14.3 kcal/mol | 36.9 °C
GTCGAAGGAAACTTCGGC (.(((((....))))).) | -43.1 kcal/mol | 51.3 °C
GACAGCGAAAGCTTGGTC ((((((....)))..))) | -17.9 kcal/mol | 40 °C
GATCTAAATCTAGATC ((((((....)))))) | -25.2 kcal/mol | 35.4 °C
GGATCTGGAAACAGATTC (.(((((....))))).) | -28.9 kcal/mol | 46.2 °C
GTCGTGGGAAACCACAAC ((.((((....)))).)) | -15.7 kcal/mol | 40.3 °C
GCGTGGGAACGC ((((....)))) | -20.4 kcal/mol | 66.7 °C
GACTCCGAAAGGAAGGTC ((((((....)))..))) | -22.1 kcal/mol | 38.3 °C
GGGGGCGGAAACGCCTCC ((.((((....)))).)) | -24.1 kcal/mol | 66.7 °C
GATCCTTTTTAGGATC ((((((....)))))) | -34.7 kcal/mol | 53.9 °C
GTTAACCGAAAGGTAAC (((.(((....)))))) | -18.8 kcal/mol | 40.8 °C
GCGTAGCGAAAGCTTGGC ((..(((....)))..)) | -7.38 kcal/mol | 36.5 °C
GCCCGCCGAAAGGCCGGC (((.(((....))).))) | -19.4 kcal/mol | 64.8 °C
GACCGGCGAAAGCCTGTC (((.(((....))).))) | -22.3 kcal/mol | 49.6 °C
GAAGGCGCGAAAGCGTTC (((..(((....)))))) | -9.37 kcal/mol | 30.9 °C

Sequence | folding enthalpy [1] | Tm [2]
GGTTGCCCGAAAGGGACC (((..(((....)))))) | -11.5 kcal/mol | 37.9 °C
GCCTGGGGAAACCTAGGC ((((.((....)).)))) | -31.5 kcal/mol | 54.4 °C
GCCCCGCGAAAGCATGGC (((..((....))..))) | -17.4 kcal/mol | 45.4 °C
GATCTTGACTAAGATC ((((((....)))))) | -44 kcal/mol | 49 °C
GACGGACCGAAAGGTGTC (((..(((....)))))) | -17.9 kcal/mol | 41.3 °C
GCCTTAGGAAACTAGGGC (((.(((....))).))) | -34.3 kcal/mol | 45.5 °C
GATTGCGAAAGCAGTATC ((((((....)))..))) | -10.9 kcal/mol | 32.1 °C
GATCGTCAAGACGATC ((((((....)))))) | -37.5 kcal/mol | 58.7 °C
GACTCTGCGAAAGCAGTC (((..(((....)))))) | -7.87 kcal/mol | 32.2 °C
GAATGCGAAAGCACATTC ((((((....)))..))) | -13.2 kcal/mol | 31.3 °C
GCAAAGACGAAAGTCTGC (((..(((....)))))) | -15.7 kcal/mol | 50.2 °C
GACCGTGCGAAAGCAGTC (((..(((....)))))) | -11.4 kcal/mol | 29.6 °C
GCCCTCGAAAGAGAGGC ((((((....))).))) | -31.1 kcal/mol | 58.2 °C
GCAGGTGGAAACATCTGC ((((.((....)).)))) | -37.8 kcal/mol | 52.9 °C
GACATAGGAAACCATGTC (((((.(....).))))) | -29.1 kcal/mol | 37.5 °C
GCTCTGCGAAAGCTAAGC (((..((....))..))) | -13.4 kcal/mol | 37.9 °C
GATCTCATTGAGATC ((((((...)))))) | -34.9 kcal/mol | 54.2 °C
GAACTTGGAAACAAGTTC (((((((....))))))) | -39 kcal/mol | 57.4 °C
CGCCCGGAAACGGCGCG ((((((....))).))) | -26.8 kcal/mol | 58.4 °C
GCGATACTCGC ((((...)))) | -22.8 kcal/mol | 49.3 °C
GCACTTGGAAACAAGTGC (((((((....))))))) | -34.6 kcal/mol | 67.7 °C
GAAGCGACGAAAGTCTTC (((..(((....)))))) | -9.61 kcal/mol | 27.9 °C
GGGACCGAAAGGTCGCCC ((((((....)))..))) | -10.3 kcal/mol | 57.5 °C

Sequence | folding enthalpy [1] | Tm [2]
GCCACCGGAAACAGTGGC (((((.(....).))))) | -30.7 kcal/mol | 52.6 °C
GATCCGTTGCGGATC ((((((...)))))) | -43 kcal/mol | 57.3 °C
GTCTCCGAAAGGACCGAC ((((((....)))..))) | -16.9 kcal/mol | 28.2 °C
GTTCTCGAAAGAGATAAC ((((((....)))..))) | -13.9 kcal/mol | 28.8 °C
CAGTTGAAAAACTG (((((....))))) | -20.9 kcal/mol | 44.7 °C
GACACTGGAAACAGTACC (..((((....))))..) | -13 kcal/mol | 24.2 °C
GCCTTGCGAAAGCAGGGC (((.(((....))).))) | -29.5 kcal/mol | 69 °C
GGCTCTCGAAAGAGTGCC (((.(((....))).))) | -49.1 kcal/mol | 58.1 °C
GATCCTCGCCAGGATC ((((((....)))))) | -37.4 kcal/mol | 50.7 °C
GAGAGCGAAAGCTTTCTC ((((((....)))..))) | -21.4 kcal/mol | 46.6 °C
GCTCGACGAAAGTCAGC (((.(((....)))))) | -19.3 kcal/mol | 51.6 °C
GACTCGACGAAAGTCGTC (((..(((....)))))) | -8.01 kcal/mol | 31.4 °C
GGACTAGGAAACCAGTCC (((((.(....).))))) | -31 kcal/mol | 44.8 °C
GTTTGAGGAAACTTAGAC ((.(.((....)).).)) | -13.5 kcal/mol | 32.3 °C
GCGCAAGGAAACCTACGC (((.(.(....).).))) | -16.4 kcal/mol | 34.6 °C
GACTCCGGAAACGAAGTC ((((.((....)).)))) | -29.4 kcal/mol | 37.1 °C
GGAATCGAAAGATTCTCC ((((((....)))..))) | -13.5 kcal/mol | 44.4 °C
GGTACCGAAAGGTGCACC ((((((....)))..))) | -13.9 kcal/mol | 40.3 °C
GTAGGGCGAAAGCCTAC (((.(((....)))))) | -14.1 kcal/mol | 51.8 °C
GCGCGCGAAAGCGAACGC ((((((....)))..))) | -22.9 kcal/mol | 60 °C
GCATACGGAAACGCATGC ((((.((....)).)))) | -34.5 kcal/mol | 48.5 °C
GCGTAGAAATACGC (((((....))))) | -25.1 kcal/mol | 55.2 °C
GCTCCACGAAAGTGCAGC (((.(((....))).))) | -22.1 kcal/mol | 46.2 °C
